The source made the active and inactive calls. The rule behind the calls is not given here.
Experiments:
[1] = test system: HepG2; assay: Cytotoxicity against human HepG2 cells after 48 hrs by MTT assay; assay type: functional, cell-based; conditions: HepG2, 48 h
[2] = test system: HepG2; assay: Cell cycle arrest in human HepG2 cells assessed as accumulation at G0/G1 phase at 1.25 to 5 ug/ml after 24 hrs using propidium iodide by flow cytometry; assay type: functional, cell-based
In short: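 HepG2 cells incubated 24 h with compound at 1.25, 2.5 and 5.0 μg/mL or left untreated (control); cell cycle distribution read by flow cytometry; significance versus untreated control given as P < 0.05 / P < 0.01.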

[3] = test system: MCF7; assay: Cytotoxicity against human MCF7 cells after 48 hrs by MTT assay; assay type: functional, cell-based; conditions: MCF7, 48 h
[4] = AUC (0 to t) in Sprague-Dawley rat at 25 mg/kg, po as single dose; assay type: ADME, organism-based; parameters: dose 25 mg/kg, route oral; conditions: plasma
In short: (§1)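 Adult male Sprague–Dawley rats (n = 3) received a single oral dose of 25 mg/kg. Nine blood samples were drawn over 24 h to build a plasma concentration–time curve. Parameters were derived by noncompartmental analysis and reported as mean ± deviation.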

[5] = Mean residence time in Sprague-Dawley rat at 25 mg/kg, po as single dose; assay type: ADME, organism-based; parameters: dose 25 mg/kg, route oral; conditions: in vivo; in short: as §1
[6] = Tmax in Sprague-Dawley rat at 25 mg/kg, po as single dose; assay type: ADME, organism-based; parameters: dose 25 mg/kg, route oral; conditions: in vivo; in short: as §1
[7] = AUC (0 to infinity) in Sprague-Dawley rat at 25 mg/kg, po as single dose; assay type: ADME, organism-based; parameters: time infinity, dose 25 mg/kg, route oral; conditions: plasma; in short: as §1
[8] = test system: MCF7; assay: Cytotoxicity against adriamycin-resistant human MCF7 cells after 48 hrs by MTT assay; assay type: functional, cell-based; conditions: MCF7, 48 h
[9] = Half life in Sprague-Dawley rat at 25 mg/kg, po as single dose; assay type: ADME, organism-based; parameters: dose 25 mg/kg, route oral; conditions: in vivo; in short: as §1
[10] = Cmax in Sprague-Dawley rat at 25 mg/kg, po as single dose; assay type: ADME, organism-based; parameters: dose 25 mg/kg, route oral; conditions: in vivo; in short: as §1

Compound	IC50 [1] [µM]	further results
COc1cccc(CN2C[C@H]3CCCN4CCC[C@@H]([C@H]34)[C@H]2CCCCO)c1Cl	23.6	
CC(=O)O[C@H]1C(=O)[C@@]2(C)[C@H]([C@H](OC(=O)c3ccccc3)[C@]3(O)C[C@H](OC(=O)[C@H](O)[C@@H](NC(=O)c4ccccc4)c4ccccc4)C(C)=C1C3(C)C)[C@]1(OC(C)=O)CO[C@@H]1C[C@@H]2O [PACLITAXEL]	15.6	
COC(=O)CCC[C@@H]1[C@H]2CCCN3CCC[C@H](CN1Cc1ccc(OC)cc1)[C@@H]23	10.7	
COC(=O)CCC[C@@H]1[C@H]2CCCN3CCC[C@H](CN1Cc1ccc(OC)c(OC)c1Cl)[C@@H]23	8.4	
O=C1CCC[C@@H]2[C@H]3CCCN4CCC[C@H](CN12)[C@@H]34 [SOPHORIDINE]	> 80	Activity [2]: Active
COC(=O)CCC[C@@H]1[C@H]2CCCN3CCC[C@H](CN1Cc1ccccc1OC)[C@@H]23	10.3	
COc1cc(CN2C[C@H]3CCCN4CCC[C@@H]([C@H]34)[C@H]2CCCC(=O)O)cc(OC)c1OC	> 40	
CCOc1ccc(CN2C[C@H]3CCCN4CCC[C@@H]([C@H]34)[C@H]2CCCCO)cc1OC	> 40	
OCCCC[C@@H]1[C@H]2CCCN3CCC[C@H](CN1Cc1c4ccccc4cc4ccccc14)[C@@H]23	3.1	IC50 [3]: 5.63 µM; AUC(0-t) [4]: 10.3 µM·h; Activity [2]: Active; MRT [5]: 5.4 h; Tmax [6]: 4.6 h; AUC(0-inf) [7]: 10.5 µM·h; IC50 [8]: 5.94 µM; half-life [9]: 12.7 h; Cmax [10]: 3.4 µM
O=C(O)CCC[C@@H]1[C@H]2CCCN3CCC[C@H](CN1Cc1ccc4ccccc4c1)[C@@H]23	> 40	
Fc1ccc(C(=CCC[C@@H]2[C@H]3CCCN4CCC[C@H](CN2Cc2c5ccccc5cc5ccccc25)[C@@H]34)c2ccc(F)cc2)cc1	5.3	
COc1ccccc1CN1C[C@H]2CCCN3CCC[C@@H]([C@H]23)[C@H]1CCCC(=O)O	> 40	
O=C(CCC[C@@H]1[C@H]2CCCN3CCC[C@H](CN1Cc1c4ccccc4cc4ccccc14)[C@@H]23)c1ccc(Cl)cc1	2	
OCCCC[C@@H]1[C@H]2CCCN3CCC[C@H](CN1Cc1ccc4ccccc4c1)[C@@H]23	7.9	
O=C(O)CCC[C@@H]1[C@H]2CCCN3CCC[C@H](CN1Cc1cccc4ccccc14)[C@@H]23	> 40	
COc1ccc(CN2C[C@H]3CCCN4CCC[C@@H]([C@H]34)[C@H]2CCCCO)c(Cl)c1OC	15.7	
CCC(O)(CC)CCC[C@@H]1[C@H]2CCCN3CCC[C@H](CN1Cc1c4ccccc4cc4ccccc14)[C@@H]23	2.7	
COC(=O)CCC[C@@H]1[C@H]2CCCN3CCC[C@H](CN1Cc1cc(OC)c(OC)c(OC)c1)[C@@H]23	> 40	
COc1cc(CN2C[C@H]3CCCN4CCC[C@@H]([C@H]34)[C@H]2CCCCO)cc(OC)c1OC	> 40	
CC(C)(O)CCC[C@@H]1[C@H]2CCCN3CCC[C@H](CN1Cc1c4ccccc4cc4ccccc14)[C@@H]23	2.1	
COC(=O)CCC[C@@H]1[C@H]2CCCN3CCC[C@H](CN1Cc1c4ccccc4cc4ccccc14)[C@@H]23	4.3	
OCCCC[C@@H]1[C@H]2CCCN3CCC[C@H](CN1Cc1cccc4ccccc14)[C@@H]23	6.8	IC50 [3]: 9.07 µM; IC50 [8]: 9.51 µM
COc1cccc(CN2C[C@H]3CCCN4CCC[C@@H]([C@H]34)[C@H]2CCCC(=O)O)c1OC	> 40	
COC(=O)CCC[C@@H]1[C@H]2CCCN3CCC[C@H](CN1Cc1cccc4ccccc14)[C@@H]23	3.3	
COc1ccccc1CN1C[C@H]2CCCN3CCC[C@@H]([C@H]23)[C@H]1CCCCO	34.6	
COc1ccc(CN2C[C@H]3CCCN4CCC[C@@H]([C@H]34)[C@H]2CCCCO)cc1	> 40	
COC(=O)CCC[C@@H]1[C@H]2CCCN3CCC[C@H](CN1Cc1ccc4ccccc4c1)[C@@H]23	5.8	
COC(=O)CCC[C@@H]1[C@H]2CCCN3CCC[C@H](CN1Cc1cccc(OC)c1)[C@@H]23	10.7	
COC(=O)CCC[C@@H]1[C@H]2CCCN3CCC[C@H](CN1Cc1ccc(OC)c(OC)c1)[C@@H]23	> 40	
